Tests used:
[1] = Growth inhibition of human NCI60 cells after 48 hrs by SRB assay; type: functional; conditions: NCI60, 48 h; for CC50: read-out: LC50 (the source's name)
K562 = test: Cytotoxicity against human K562 cells after 96 hrs by alamar blue assay; type: functional, cell-based; conditions: K562, 96 h
How it was run: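 K562 cells kept in RPMI with 10% fetal calf serum and 2 mM glutamine, seeded at 10⁴ cells/mL. Compounds serially diluted in DMSO and added in triplicate; exposure 96 h at 37 °C, 5% CO₂. Alamar Blue (1 μM final) then added for a further 4 h; read by fluorescence emission at 580-620 nm.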

Structure (SMILES)	GI50 [1] [µM]	TGI [1] [µM]	CC50 [1] [µM]	IC50 (K562) [µM]
COc1ccc2cc(C3=CN4C(=O)c5cc(OC)c(OC)cc5N=C[C@@H]4C3)ccc2c1	0.0009	0.007	0.27	0.0023
COc1cc2c(cc1OC)C(=O)N1C=C(c3cn[nH]c3)C[C@H]1C=N2	0.012	0.27	6.46	0.0201
COc1cccc(C2=CN3C(=O)c4cc(OC)c(OC)cc4N[C@@H](S(=O)(=O)O)[C@@H]3C2)c1	0.005	0.07	0.0004	0.0071
COc1cc2c(cc1OC)C(=O)N1C=C(c3ccc([N+](=O)[O-])cc3)C[C@H]1C=N2	0.004	0.07	6.92	0.0131
COC(=O)c1cccc(C2=CN3C(=O)c4cc(OC)c(OC)cc4N=C[C@@H]3C2)c1	0.005	0.04	7.58	0.0124
COc1cc2c(cc1OC)C(=O)N1C=C(c3cccc(C)c3)C[C@H]1C=N2	0.005	0.07	7.58	0.0095
COc1cc2c(cc1OC)C(=O)N1C=C(c3cccc4c3oc3ccccc34)C[C@H]1C=N2	0.049	0.21	2.82	0.162
CCOc1ccc2cc(C3=CN4C(=O)c5cc(OC)c(OC)cc5N=C[C@@H]4C3)ccc2c1	0.002	0.02	1.95	0.0126
COc1cc2c(cc1OC)C(=O)N1C=C(c3ccc4ncccc4c3)C[C@H]1[C@H](S(=O)(=O)O)N2	0.0002	0.004	0.0014	0.0013
COc1cc2c(cc1OC)C(=O)N1C=C(c3ccc(C(=O)N4CCN(C)CC4)cc3)C[C@H]1C=N2	0.015	0.71	13.8	0.0595
COc1cc2c(cc1OC)C(=O)N1C=C(c3ccc(C(=O)NCCO)cc3)C[C@H]1C=N2	0.158	1.86	12.6	0.161
COc1cc2c(cc1OC)C(=O)N1C=C(c3cccc(OC(F)(F)F)c3)C[C@H]1C=N2	0.006	0.18	7.24	0.0765
COc1cc2c(cc1OC)C(=O)N1C=C(c3cccc([N+](=O)[O-])c3)C[C@H]1C=N2	0.005	0.05	5.62	0.0581
COc1cc2c(cc1OC)C(=O)N1C=C(c3cccc4ccccc34)C[C@H]1C=N2	0.138	0.95	13.9	0.572
COc1cc2c(cc1OC)C(=O)N1CCC[C@H]1C=N2	2.14	19	57.5	0.488
COc1cc2c(cc1OC)C(=O)N1C=C(c3cccc(C#N)c3)C[C@H]1C=N2	0.004	0.56	16.2	0.0151
COc1cc2c(cc1OC)C(=O)N1C=C(c3ccc(C(=O)NCCN(C)C)cc3)C[C@H]1C=N2	0.019	0.09	3.89	0.114
COc1cc2c(cc1OC)C(=O)N1C=C(c3cccnc3)C[C@H]1C=N2	0.005	0.07	17	0.0182
COc1cc2c(cc1OC)C(=O)N1C=C(/C=C/c3ccccc3)C[C@H]1C=N2	0.004	0.02	1.58	0.0001
C=CC1=CN2C(=O)c3cc(OC)c(OC)cc3N=C[C@@H]2C1	0.078	1.23	30.2	0.0027

Structure (SMILES)	GI50 [1] [µM]	TGI [1] [µM]	CC50 [1] [µM]	IC50 (K562) [µM]
COc1cc2c(cc1OC)C(=O)N1C=C(c3cnn(C)c3)C[C@H]1C=N2	0.003	0.05	5.37	0.0122
COc1cc2c(cc1OC)C(=O)N1C=C(/C=C/c3ccc(F)cc3)C[C@H]1C=N2	0.005	0.01	1.1	0.00013
COc1cc2c(cc1OC)C(=O)N1C=C(c3ccc(O)cc3)C[C@H]1C=N2	0.002	0.08	3.39	0.0103
COc1cc2c(cc1OC)C(=O)N1C=C(c3c(F)cccc3F)C[C@H]1C=N2	0.025	0.33	4.36	0.0071
COc1cc2c(cc1OC)C(=O)N1C=C(c3ccc(C(C)(C)C)cc3)C[C@H]1[C@H](S(=O)(=O)O)N2	0.008	0.05	0.0478	0.07
COc1cc2c(cc1OC)C(=O)N1C=C(c3cccc(F)c3)C[C@H]1C=N2	0.003	0.05	16.6	0.0064
COc1cc2c(cc1OC)C(=O)N1C=C(c3ccc4ccccc4c3)C[C@H]1[C@H](S(=O)(=O)O)N2	0.002	0.02	0.0454	0.0018
COc1cc2c(cc1OC)C(=O)N1C=C(c3cc4ccccc4o3)C[C@H]1C=N2	0.006	0.05	0.44	0.0108
COc1cc2c(cc1OC)C(=O)N1C=C(/C=C/c3ccc(C)cc3)C[C@H]1C=N2	0.002	0.05	0.44	0.0411
COc1cc2c(cc1OC)C(=O)N1C=C(c3ccccc3C(F)(F)F)C[C@H]1C=N2	0.016	0.16	4.36	0.258
COc1cc2c(cc1OC)C(=O)N1C=C(c3c(OC)cccc3OC)C[C@H]1C=N2	0.11	1.1	11.7	0.061
COc1ccc([C@H]2C[C@H]3C=Nc4cc(OC)c(OC)cc4C(=O)N3C2)cc1	9.77	43.6	91.2	> 1
COc1cc2c(cc1OC)C(=O)N1C=C(c3ccncc3)C[C@H]1C=N2	0.018	0.6	26.9	0.0287
COc1cc2c(cc1OC)C(=O)N1C=C(c3cccc(C(F)(F)F)c3)C[C@H]1C=N2	0.006	0.03	1.35	0.0468
COc1cc2c(cc1OC)C(=O)N1C=C(c3ccc(N4CCN(C)CC4)cc3)C[C@H]1C=N2	0.005	0.08	8.32	0.00063
COc1cc2c(cc1OC)C(=O)N1C=C(c3ccc(Cl)c(Cl)c3)C[C@H]1C=N2	0.003	0.05	3.02	0.106
COc1cc2c(cc1OC)C(=O)N1C=C(c3ccc(N4CCOCC4)cc3)C[C@H]1C=N2	0.005	0.16	13.2	0.0088
COc1cc2c(cc1OC)C(=O)N1C=C(c3cccc(Cl)c3)C[C@H]1C=N2	0.017	0.1	0.54	0.0194
COc1cc2c(cc1OC)C(=O)N1C=C(c3ccc(Br)cc3)C[C@H]1C=N2				0.237
COc1cc2c(cc1OC)C(=O)N1C=C(c3cccc(C(=O)O)c3)C[C@H]1C=N2				> 1

— ChEMBL document CHEMBL1165887, “Structure-activity relationships of monomeric C2-aryl pyrrolo[2,1-c][1,4]benzodiazepine (PBD) antitumor agents” (J Med Chem, 2010)
